Activity calls are given as the source filed them. The rule behind the calls is not given here.
Assays:
[1] = tested on: Rattus norvegicus; experiment: Bradycardic activity was evaluated in an anesthetized rat model as percent heart rate(beats/min) reduction 20 min after iv injection of 5 mg/kg; assay type: functional
Summary of the method: (§1)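 Male Chbb:THOM rats, 200-250 g, anesthetized with pentobarbital sodium 50 mg/kg ip, with the trachea cannulated and artificial respiration given. Heart rate was recorded continuously by an ECG-triggered beat-to-beat tachograph before and at 5 and 20 min after a single iv injection of 5 mg/kg. Values are % change from pre-dose, reported ± SEM.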

[2] = tested on: Rattus norvegicus; experiment: Bradycardic activity was evaluated in an anesthetized rat model as percent heart rate(beats/min) reduction 5 min after iv injection of 5 mg/kg; assay type: functional; summary of the method: as §1
[3] = tested on: Rattus norvegicus; experiment: Hypotensive activity was evaluated in an anesthetized rat model as percent mean aortic blood pressure(mm hg) reduction 5 min after iv injection of 5 mg/kg of the compound; NA=Not active; assay type: functional, organism-based; design: dose 5 mg/kg; conditions: Artery
Summary of the method: (§2)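 In pentobarbital-anesthetized (50 mg/kg ip), artificially ventilated male Chbb:THOM rats (200-250 g), mean aortic pressure was measured through a carotid artery cannula connected to an electromechanical transducer. Readings were taken before and 5 min after 5 mg/kg iv. Values are % change from baseline, ± SEM.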

[4] = organism: Rattus norvegicus; experiment: Delta HR ratio measured as the ratio of delta HR(20 min)/delta HR (5 min); assay type: functional
Summary of the method: (§3)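 Duration-of-action index: the % heart-rate reduction at 20 min divided by that at 5 min after 5 mg/kg iv. Rats were male Chbb:THOM, pentobarbital-anesthetized and ventilated, with heart rate taken from an ECG-triggered tachograph.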

[5] = tested on: Rattus norvegicus; experiment: Bradycardic activity was evaluated in an anesthetized rat model as percent heart rate(beats/min) reduction 20 min after iv injection of 5 mg/kg of the compound; NA=Not active; assay type: functional, organism-based; design: dose 5 mg/kg; summary of the method: as §1
[6] = tested on: Rattus norvegicus; experiment: Bradycardic activity was evaluated in an anesthetized rat model as percent heart rate(beats/min) reduction 5 min after iv injection of 5 mg/kg of the compound; NA=Not active; assay type: functional, organism-based; design: dose 5 mg/kg; summary of the method: as §1
[7] = tested on: Rattus norvegicus; experiment: Hypotensive activity was evaluated in an anesthetized rat model as percent mean aortic blood pressure(mm hg) reduction 5 min after iv injection of 5 mg/kg; assay type: functional, Artery; summary of the method: as §2
[8] = (§4) delta HR Ratio measured as the ratio of delta HR(20 min)/delta HR (5 min); assay type: functional; summary of the method: as §3
[9] = organism: Rattus norvegicus; experiment: (§5) Ratio of heart rate reduction to mean arterial blood pressure reduction; assay type: functional
Summary of the method: (§6)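 Selectivity parameter S: the % heart-rate reduction divided by the % mean arterial pressure reduction, both read 5 min after 5 mg/kg iv in anesthetized, ventilated male Chbb:THOM rats. Heart rate came from an ECG-triggered tachograph and pressure from a carotid cannula.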

[10] = tested on: Rattus norvegicus; experiment: Bradycardic activity was evaluated in an anesthetized rat model as percent heart rate(beats/min) reduction 20 min after iv injection of 5 mg/kg of the compound; NA= Not active; assay type: functional, organism-based; design: dose 5 mg/kg; summary of the method: as §1
[11] = as §5; assay type: tissue-based; summary of the method: as §6
[12] = as §4; summary of the method: as §3

| Compound | Delta HR [1] | Delta HR [2] | Delta MAP [3] | Ratio [4] | Delta HR [5] | Delta HR [6] | also measured |
| --- | --- | --- | --- | --- | --- | --- | --- |
| COc1cc2c(cc1OC)CC(=O)N(CCCN(C)Cc1c(C)noc1C)CC2 | -14% | -5% | inactive | 2.8 | – | – | – |
| COc1cc2c(cc1OC)CC(=O)N(CCCN(C)CCc1cncc3cc(OC)c(OC)cc13)CC2 | -5% | -5% | inactive | 1 | – | – | – |
| COc1cc2c(cc1OC)CC(=O)N(CCCN(C)CCc1ccsc1)CC2 | -19% | -24% | inactive | 0.79 | – | – | – |
| COc1cc2c(cc1OC)CC(=O)N(CCCN(C)Cc1ccccn1)CC2 | – | – | inactive | – | inactive | inactive | – |
| COc1cc2c(cc1OC)CC(=O)N(CCCN(C)CCn1cnc3ccccc31)CC2 | -15% | -10% | inactive | 1.5 | – | – | – |
| COc1cc2c(cc1OC)CC(=O)N(CCCN(C)CCc1scnc1C)CC2 | – | – | inactive | – | inactive | inactive | – |
| COc1cc2c(cc1OC)CC(=O)N(CCCN(C)CCc1cn(C)cn1)CC2 | -11% | -10% | – | – | – | – | Delta MAP [7]: -10%; Ratio [8]: 1.1; Selectivity [9]: 1 |
| COc1cc2c(cc1OC)CC(=O)N(CCCN(C)CCc1ccccn1)CC2 | -16% | -15% | inactive | 1.1 | – | – | – |
| COc1ccc2c(CCN(C)CCCN3CCc4cc(OC)c(OC)cc4CC3=O)csc2c1 | -60% | -67% | – | – | – | – | Delta MAP [7]: -52%; Ratio [8]: 0.89; Selectivity [9]: 1.3 |
| COc1cc2c(cc1OC)CC(=O)N(CCCN(C)CCCCn1ccnc1)CC2 | – | – | inactive | – | inactive | inactive | – |
| COc1cc2c(cc1OC)CC(=O)N(CCCN(C)CCn1ccnc1)CC2 | – | – | inactive | – | inactive | inactive | – |
| COc1cc2c(cc1OC)CC(=O)N(CCCN(C)CCc1c[nH]cn1)CC2 | – | – | – | – | – | inactive | Delta HR [10]: inactive; Delta MAP [7]: -11% |
| COc1cc2c(cc1OC)CC(=O)N(CCCN(C)CCc1ccncc1)CC2 | -21% | -10% | inactive | 2.1 | – | – | – |
| COc1cc2c(cc1OC)CC(=O)N(CCCN(C)CCc1c[nH]c3c(C)cccc13)CC2 | -44% | -50% | – | – | – | – | Delta MAP [7]: -26%; Selectivity [11]: 1.9; Ratio [12]: 0.88 |
| COc1cc2c(cc1OC)CC(=O)N(CCCN(C)Cc1cccnc1)CC2 | – | – | inactive | – | inactive | inactive | – |

Reference: ChEMBL document CHEMBL1125645, “Specific bradycardic agents. 2. Heteroaromatic modifications in the side chain of specific bradycardic benzazepinones: chemistry, pharmacology, and structure-activity relationships” (1991)
